Compound activity (PubChem)
A selection: hits, their analogues and other compounds. The true share with any hit is near 3%.
TRPC4 potent: allosterically enhances the mouse TRPC4 cation channel; Q9QUQ5; HEK293 TRPC4beta/mu-opioid, DAMGO EC20, Fluo-4 Ca2+ flux; active compounds read high; B-score at 10 µM; 310,000 tested, 0.42% active; AID 2227;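 active = B-score of calcium response area above 5 SD of library B-scores, with initial fluorescence ratio within 5 SD of library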;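 note: B-score of integrated fluorescence ratio over time as area under calcium response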
Kir21 block: inhibitors of mouse Kir2.1 inward-rectifier potassium channel; P35561; HEK293-Kir2.1, FluxOR thallium flux fluorescence; active compounds read low; B-score at 10 µM; 310,000 tested, 0.85% active; AID 1672;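 active = fluorescence ratio B-score at or below minus 3 SD of library scores, with starting-brightness B-score within 2 SD, cut at about -4.2 in these data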;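 note: channel flux triggered by added potassium and thallium sulfate stimulus; B-score of peak minus minimum fluorescence over baseline after thallium stimulus; more negative B-score means stronger Kir2.1 block with less thallium influx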
Target sequence (P35561 whole entry, looked up): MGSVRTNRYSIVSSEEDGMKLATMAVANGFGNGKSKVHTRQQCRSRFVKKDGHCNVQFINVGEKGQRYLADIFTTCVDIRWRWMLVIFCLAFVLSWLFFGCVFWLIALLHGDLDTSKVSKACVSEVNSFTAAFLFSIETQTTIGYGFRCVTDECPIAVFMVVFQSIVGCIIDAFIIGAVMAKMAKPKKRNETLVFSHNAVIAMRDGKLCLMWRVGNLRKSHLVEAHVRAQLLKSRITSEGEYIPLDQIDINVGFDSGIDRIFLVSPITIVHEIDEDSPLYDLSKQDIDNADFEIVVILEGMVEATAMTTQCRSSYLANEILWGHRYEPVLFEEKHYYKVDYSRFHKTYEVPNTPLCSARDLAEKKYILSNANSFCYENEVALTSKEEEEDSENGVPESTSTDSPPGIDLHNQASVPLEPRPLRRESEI
TRPC4 inh: TRPC4 (mouse) channel inhibition; 300,000 tested, 0.39% active; AID 2247; B-score at 10 µM; HEK293 TRPC4beta/mu-opioid, DAMGO-evoked Fluo4 calcium flux; active compounds read low;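 active = B-score over 3 SD under the library average, no early fluorescence shift, positive overall ratio signal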
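System: stable TRPC4beta/mu-opioid receptor HEK293 cells; Dosing: single-point compound dosing; Measured by: Fluo4 Ca2+ flux fluorescence; Read-out basis: per-well B score of integrated baseline-normalized Fluo4 ratio.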
TRPC6 activator: mouse TRPC6 channel activation; Q61143; HEK293-TRPC6 membrane potential dye fluorescence; active compounds read high; B-score at 10 µM; 310,000 tested, 0.13% active; AID 2550;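 active = B-score of the integrated fluorescence ratio above library mean plus 3 SD, and starting fluorescence ratio within library mean plus 5 SD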;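 note: higher score means more depolarization so channel activation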
TRPC4 agonist: activators of mouse TRPC4 channel; HEK293 TRPC4beta/mu-opioid, Fluo4 calcium fluorescence; active compounds read high; B-score at 10 µM; 310,000 tested, 0.49% active; AID 2237;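 active = B-score above 5 SD of library B-scores, and initial fluorescence ratio not above library mean plus 5 SD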;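 note: positive B-score marks a calcium rise read as TRPC4 activation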
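Technique: kinetic Fluo4 calcium fluorescence; Test system: TRPC4beta and mu-opioid receptor HEK293 stable cells; Measure: B-scored integrated calcium fluorescence ratio; Benchmarks: low control buffer alone, high control maximal DAMGO; Schedule: 45 min room-temperature Fluo4 loading, 110 s read.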
TRPC6 inh: inhibitors of mouse TRPC6 channel; Q61143; HEK293-TRPC6, membrane potential dye, ACh-evoked depolarization; active compounds read low; B-score at 10 µM; 310,000 tested, 1.1% active;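 active = B-score under library mean minus 3 SD, initial fluorescence not abnormally high, positive integrated signal ratio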;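 note: B-score derived from integrated fluorescence ratio over the kinetic read; more negative B-score means stronger inhibition of depolarization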
Starred values were filed as active, the others as inactive; i = inactive; . = no result given.

SMILES	TRPC4 potent	Kir21 block	TRPC4 inh	TRPC6 activator	TRPC4 agonist	TRPC6 inh
CCC(=O)Nc1cccc(-n2nnnc2SCC(=O)N2CCCCC2)c1	10*	0.02	i	i	i	i
CC(=O)Oc1ccccc1-c1nc(/C=C/c2ccccc2)no1	i	-0.01	i	i	i	i
COc1ccc2c(C)cc(SCC#N)nc2c1	i	-0.44	i	i	i	i
O=[N+]([O-])c1cccc(/C=N/Nc2nc(NCc3ccccc3)nc(N3CCOCC3)n2)c1O	i	-0.01	i	i	53*	i
Cc1ccc(S(=O)(=O)N2CCC(C(=O)NCCCN3CCOCC3)CC2)cc1C	i	0.26	i	i	i	i
CC1CN(C)C(C)c2c1oc1ccc(N)cc21 (stereo unspecified)	i	1.1	i	i	239*	i
CCOc1ccccc1OCCOc1ccccc1OC(C)C	i	-4.93*	i	i	i	i
CCN(CC)CCOC(=O)C(Cc1ccco1)Cc1cccc2ccccc12 (stereo unspecified)	i	-7.52*	i	i	i	i
CC1CCN(CCC(=O)Nc2ccc(Br)cc2)CC1	i	-4.91*	i	i	i	i
COc1ccc(C2CCCN2C(=S)Nc2ccc(C)cc2Cl)cc1OC (stereo unspecified)	i	-1.41	i	i	i	i
COc1ccc(-c2nn(-c3ccccc3)cc2C(=O)N2c3ccc(C)cc3C3CN(C)CCC32)cc1 (stereo unspecified)	15*	-0.71	i	i	i	i
O=S(=O)(NCCSc1ccccc1)c1cccs1	i	-1.35	i	i	i	i
N#Cc1c(NC(=O)C(=O)NCCCN2CCOCC2)sc2c1CCC2	i	-0.97	i	i	i	i
Cc1ccc(C(=O)c2no[n+]([O-])c2C(=O)c2ccc(C)cc2)cc1	29*	-7.89*	i	i	i	i
CC(C)(C)c1ccccc1OCCCCCn1ccnc1	42*	-7.37*	i	i	i	i
COc1cccc(C(C)N(C)Cc2nc(-c3ccoc3)oc2C)c1 (stereo unspecified)	i	-2.97	i	i	i	i
CCn1c(NCc2ccco2)nc2ccccc21	54*	-1.66	i	i	i	i
Cc1cc([N+](=O)[O-])nn1Cc1noc(C(=O)NCCc2ccccn2)n1	i	-0.05	i	i	79*	i
COc1ccc(NC(=S)NCCCN2CCN(C3CCCCC3)CC2)cc1	i	-2.54	i	i	i	i
COc1ccc(C)cc1N(C(=O)c1snc(C(N)=O)c1N)C(C(=O)NC1CCCCC1)c1ccc(C)o1 (stereo unspecified)	i	-1.81	-11*	i	i	i
OCc1cccc(Nc2ncnc3sc4c(c23)CCCCC4)c1	i	0.25	i	i	i	i
O=C(C1CCN(S(=O)(=O)c2ccccc2F)CC1)N1CCc2ccccc2C1	i	-0.14	i	i	i	i
CC(NS(=O)(=O)OCC(Cl)(Cl)Cl)c1ccc(Br)cc1 (stereo unspecified)	15*	-7.11*	i	i	i	i
CCOC(=O)c1c(NC(=O)CCNCc2ccco2)sc2c1CCC2	11*	-17.2*	i	i	i	i
NC(=O)C(=O)N/N=C/c1cccc(C(F)(F)F)c1	i	-0.64	i	i	i	i
Cc1ccc(SC[C@H](Cc2ccccc2)N2CCN(CC(C)C)CCC2=O)cc1	i	-1.68	.	i	47*	i
CC(=O)N1CCc2cc(Br)cc(S(=O)(=O)NCCCN(C)Cc3ccccc3)c21	i	-4.35	i	i	119*	i
CCOc1ccc2[nH]c(C)cc(=O)c2c1	i	0.37	i	i	i	i
COc1ccc(OCC(O)CNC(=O)c2ccc(OC)cc2)cc1 (stereo unspecified)	i	-0.6	i	i	i	i
